# Results published in ChEMBL document CHEMBL1145787, “Synthesis and structure-activity relationship of N-substituted 4-arylsulfonylpiperidine-4-hydroxamic acids as novel, orally active matrix metalloproteinase inhibitors for the treatment of osteoarthritis” (J Med Chem, 2003).
# Experiments:
# [1] = Apparent elimination half life of compound was determined in monkey at 25 mg/kg orally; type: ADME, organism-based; set-up: dose 25 mg/kg, route oral; conditions: simiiformes, in vivo, po
# Procedure, shortened: (§1)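 Single-dose PK in Sprague–Dawley rats, New Zealand rabbits, Beagle dogs and cynomolgus monkeys. Dosing was 25 mg/kg oral or 5 mg/kg iv. Plasma concentration–time profiles gave the apparent elimination half-life (T1/2) and the area under the concentration–time curve (AUC). Parameters are reported as means.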
# [2] = Maximum plasma concentration of compound was determined in rabbit at 25 mg/kg orally; type: ADME, organism-based, Oryctolagus cuniculus; set-up: dose 25 mg/kg, route oral; conditions: po
# Procedure, shortened: (§2)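 Single oral dose of 25 mg/kg in Sprague–Dawley rats, New Zealand rabbits, Beagle dogs and Cynomolgus monkeys. Mean plasma pharmacokinetics; Cmax is the maximum plasma concentration and Tmax is the time of peak concentration.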
# [3] = Maximum plasma concentration of compound was determined in dog at 25 mg/kg orally; type: ADME, organism-based, Canis lupus familiaris; set-up: dose 25 mg/kg, route oral; conditions: po; procedure, shortened: as §2
# [4] = Area under concentration-time curve of compound was determined in rabbit at 5 mg/kg intravenously admn.; type: ADME, organism-based, Oryctolagus cuniculus; set-up: dose 5 mg/kg, route intravenous; conditions: in vivo, iv, read-out: AUC 0; procedure, shortened: as §1
# [5] = Volume of distribution at steady state of compound was determined in monkey at 5 mg/kg intravenously admn.; type: ADME, organism-based; set-up: dose 5 mg/kg, route intravenous; conditions: simiiformes, in vivo, iv, read-out: Vdss
# Procedure, shortened: (§3)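 Single iv dose of 5 mg/kg in Sprague–Dawley rats, New Zealand rabbits, Beagle dogs and Cynomolgus monkeys. Mean plasma pharmacokinetics: C0 is the concentration at T=0, Vdss the volume of distribution at steady state, and CLT the total clearance.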
# [6] = Total clearance of compound was determined in rat at 5 mg/kg intravenously admn.; type: ADME, organism-based; set-up: dose 5 mg/kg, route intravenous; conditions: in vivo, iv, read-out: CLT; procedure, shortened: as §3
# [7] = Area under concentration-time curve of compound was determined in monkey at 25 mg/kg orally; type: ADME, organism-based; set-up: dose 25 mg/kg, route oral; conditions: simiiformes, in vivo, po; procedure, shortened: as §1
# [8] = Volume of distribution at steady state of compound was determined in dog at 5 mg/kg intravenously admn.; type: ADME, organism-based, Canis lupus familiaris; set-up: dose 5 mg/kg, route intravenous; conditions: in vivo, iv, read-out: Vdss; procedure, shortened: as §3
# Collagenase 3 = Collagenase 3 (Homo sapiens, UniProt P45452)
# [9] = In vivo inhibitory activity against Matrix metalloprotease enzyme by dialysis implant assay, value is relative to activity of CGS-27023 (48+/-3) at 25 mg/kg. po; type: functional
# [10] = Area under concentration-time curve of compound was determined in rat at 25 mg/kg orally; type: ADME, organism-based; set-up: dose 25 mg/kg, route oral; conditions: in vivo, po; procedure, shortened: as §1
# [11] = Total clearance of compound was determined in rabbit at 5 mg/kg intravenously admn.; type: ADME, organism-based, Oryctolagus cuniculus; set-up: dose 5 mg/kg, route intravenous; conditions: in vivo, iv, read-out: CLT; procedure, shortened: as §3
# [12] = Apparent elimination half life of compound was determined in rabbit at 25 mg/kg orally; type: ADME, organism-based, Oryctolagus cuniculus; set-up: dose 25 mg/kg, route oral; conditions: in vivo, po; procedure, shortened: as §1
# [13] = Apparent elimination half life of compound was determined in rabbit at 5 mg/kg intravenously admn.; type: ADME, organism-based, Oryctolagus cuniculus; set-up: dose 5 mg/kg, route intravenous; conditions: in vivo, iv; procedure, shortened: as §1
# [14] = Oral bioavailability of compound was determined in monkey at 25 mg/kg orally; type: ADME, organism-based; conditions: simiiformes, in vivo, read-out: Bioavailabiility
# [15] = Area under concentration-time curve of compound was determined in rabbit at 25 mg/kg orally; type: ADME, organism-based, Oryctolagus cuniculus; set-up: dose 25 mg/kg, route oral; conditions: in vivo, po; procedure, shortened: as §1
# [16] = Total clearance of compound was determined in dog at 5 mg/kg intravenously admn.; type: ADME, organism-based, Canis lupus familiaris; set-up: dose 5 mg/kg, route intravenous; conditions: in vivo, iv, read-out: CLT; procedure, shortened: as §3
# [17] = Peak concentration of compound at Time = 0 was determined in dog at 5 mg/kg intravenously admn.; type: ADME, organism-based, Canis lupus familiaris; set-up: dose 5 mg/kg, route intravenous; conditions: in vivo, iv; procedure, shortened: as §3
# [18] = Time of peak concentration of compound was determined in rabbit at 25 mg/kg orally; type: ADME, organism-based, Oryctolagus cuniculus; set-up: dose 25 mg/kg, route oral; conditions: in vivo, po; procedure, shortened: as §2
# [19] = Area under concentration-time curve of compound was determined in monkey at 5 mg/kg intravenously admn.; type: ADME, organism-based; set-up: dose 5 mg/kg, route intravenous; conditions: simiiformes, in vivo, iv, read-out: AUC 0; procedure, shortened: as §1
# [20] = Area under concentration-time curve of compound was determined in rat at 5 mg/kg intravenously admn.; type: ADME, organism-based; set-up: dose 5 mg/kg, route intravenous; conditions: in vivo, iv, read-out: AUC 0; procedure, shortened: as §1
# [21] = Peak concentration of compound at Time = 0 was determined in rabbit at 5 mg/kg intravenously admn.; type: ADME, organism-based, Oryctolagus cuniculus; set-up: dose 5 mg/kg, route intravenous; conditions: in vivo, iv; procedure, shortened: as §3
# Matrilysin = target: T1, Matrilysin (Homo sapiens, UniProt P09237); assay: Inhibition of Matrix metalloprotease-7
# T1 sequence (P09237 whole entry): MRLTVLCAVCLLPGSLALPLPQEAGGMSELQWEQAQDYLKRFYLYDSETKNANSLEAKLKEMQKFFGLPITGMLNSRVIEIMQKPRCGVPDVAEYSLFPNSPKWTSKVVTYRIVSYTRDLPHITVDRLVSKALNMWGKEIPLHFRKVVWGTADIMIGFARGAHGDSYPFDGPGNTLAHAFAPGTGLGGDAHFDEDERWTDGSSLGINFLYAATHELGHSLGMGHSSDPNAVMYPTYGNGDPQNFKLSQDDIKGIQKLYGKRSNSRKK
# Procedure, shortened: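 Each inhibitor concentration was tested in triplicate. IC50 came from a four-parameter logistic fit of data within a single experiment and is reported as the mean of the triplicate values.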
# Oryctolagus cuniculus = assay: Effect of compound on cartilage in surgically induced osteoarthritis (OA) model in rabbit at 25 mg/kg, value are relative to activity of RS-130830 (7.9+/-1.5) at 25 mg/kg; type: ADME, organism-based, Cartilage tissue; conditions: in vivo
# Procedure, shortened: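 Rabbits had anterior cruciate ligament transection plus meniscectomy in one knee, with sham surgery on the contralateral knee. From day 10 after surgery, groups of 12 were dosed once daily by oral gavage with vehicle, test compound or the RS-130830 reference for 4 weeks. Knee joints were then collected and scored for gross pathological changes by blinded investigators.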
# [22] = In vivo inhibition of Matrix metalloprotease enzyme by Sponge-wrapped cartilage assay, compared to activity of RS-130830 (inactive) at 5 mg/kg. po. qd; type: functional
# [23] = Volume of distribution at steady state of compound was determined in rabbit at 5 mg/kg intravenously admn.; type: ADME, organism-based, Oryctolagus cuniculus; set-up: dose 5 mg/kg, route intravenous; conditions: in vivo, iv, read-out: Vdss; procedure, shortened: as §3
structure (smiles),measurement,setting,value
O=C(NO)C1(S(=O)(=O)c2ccc(Oc3ccc(Cl)cc3)cc2)CCN(Cc2ccccc2)CC1,half-life,[1],20 h
same,Cmax,[2],22.7 µg/mL
same,Cmax,[3],96.3 µg/mL
same,AUC,[4],640 µg·h/mL
same,Vd,[5],0.2 L/kg
same,clearance,[6],0.3 mL/min/kg
same,AUC,[7],1410 µg·h/mL
same,Vd,[8],0.1 L/kg
same,IC50,Collagenase 3,1 nM
same,inhibition in vivo at 25 mg/kg,[9],53%
same,AUC,[10],899 µg·h/mL
same,clearance,[11],0.1 mL/min/kg
same,half-life,[12],7.14 h
same,half-life,[13],11.8 h
same,bioavailability,[14],37%
same,AUC,[15],363 µg·h/mL
same,clearance,[16],0.1 mL/min/kg
same,C0,[17],82 µg/mL
same,Tmax,[18],10 h
same,AUC,[19],1510 µg·h/mL
same,AUC,[20],327 µg·h/mL
same,C0,[21],126 µg/mL
same,IC50,Matrilysin,925 nM
same,Average gross pathology scores+/- SE,Oryctolagus cuniculus,6.8
same,inhibition in vivo at 5 mg/kg,[22],24%
same,Vd,[23],0.1 L/kg
